Bioassay records deposited in PubChem by several laboratories.
Most compounds without a hit are left out; they make up all but 1.2% or so of the library.
hK5 inh: blocks human kallikrein 5 protease activity; Q9Y337; recombinant hK5, fluorogenic AMC substrate cleavage; inhibition, % at 5 µM; hit rate 0.59% among 210,000; AID 873;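 active = inhibition of 40% or more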
FXIa inh: inhibitors of human coagulation factor XIa; P03951; purified FXIa, Boc-Glu-Ala-Arg-AMC fluorogenic substrate; inhibition, % at 5 µM; hit rate 0.14% among 220,000;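 active = inhibition of at least 40%; inactive = inhibition below 40%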;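 also: fluorescence of freed AMC excited at 355 nm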
Target sequence (P03951 19-387 limits assumed): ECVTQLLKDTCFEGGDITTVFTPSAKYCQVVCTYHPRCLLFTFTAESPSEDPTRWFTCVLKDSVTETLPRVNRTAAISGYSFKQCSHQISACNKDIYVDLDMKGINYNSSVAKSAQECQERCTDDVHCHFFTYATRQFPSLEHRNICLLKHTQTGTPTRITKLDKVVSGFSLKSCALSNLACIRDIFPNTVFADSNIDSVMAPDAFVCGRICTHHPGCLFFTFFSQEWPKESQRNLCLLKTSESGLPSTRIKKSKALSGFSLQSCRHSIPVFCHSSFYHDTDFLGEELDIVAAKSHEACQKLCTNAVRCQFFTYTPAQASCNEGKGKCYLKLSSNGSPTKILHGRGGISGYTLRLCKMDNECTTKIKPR
Target sequence (P03951 388-625 limits assumed): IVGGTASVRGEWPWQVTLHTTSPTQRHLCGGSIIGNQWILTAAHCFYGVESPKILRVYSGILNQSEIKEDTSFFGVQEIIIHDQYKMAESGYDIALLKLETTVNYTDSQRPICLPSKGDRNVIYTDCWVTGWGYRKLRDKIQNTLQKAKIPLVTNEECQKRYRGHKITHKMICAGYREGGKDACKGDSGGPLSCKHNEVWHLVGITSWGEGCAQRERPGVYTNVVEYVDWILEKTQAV
S1P3 antag-1: antagonists of human S1P3 receptor; CHO S1P3 NFAT-BLA reporter, FRET fluorescence, antagonist mode; hit rate 0.27% among 170,000; inhibition, % at 4.98 µM; AID 485; Q99500;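 active = inhibition above the plate cutoff, the mean inhibition of test wells on that plate plus 3 SD, cut at about 28% in these data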;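 also: cells challenged with S1P at its EC80 of 0.8 µM; blue over green emission ratio from cleaved BLA substrate after 4 h stimulation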
thrombin 1536: inhibitors of human thrombin | P00734 | alpha-thrombin, Boc-VPR-AMC fluorogenic substrate cleavage | inhibition, % at 5 µM | hit rate 0.26% among 220,000;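 active = inhibition at or above 40%; inactive = inhibition below 40%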
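Material: human alpha-thrombin protein. Incubation: reaction at ambient temperature. Technique: fluorescence of released AMC, ex 355 nm, em 460 nm. Control set: no-compound enzyme wells and no-enzyme blanks. Also added: Boc-VPR-AMC substrate, 15 µM final. Buffer or medium: pH 7.5 Tris (50 mM) with NaCl 150 mM, Tween 20 0.05%.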
FXIIa inh 1536: inhibitors of human coagulation factor XIIa; AID 800; inhibition, % at 5 µM; purified FXIIa, Boc-QGR-AMC fluorogenic substrate, 2 h; P00748; hit rate 0.3% among 220,000; in the data active = inhibition above about 40%
Redox H2O2 prof: compounds producing H2O2 with reducing agent – biochemical, NIH compound library profiling, artefact control for MLSCN library redox annotation, primary screen. DTT-dependent redox cycling H2O2, phenol red/HRP absorbance; 100% = 100 µM peroxide control, 0% = buffer. AID 878. hit rate 0.03% among 200,000. activation, % at 10 µM;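 active = activation of at least 50% relative to the plate's high and low controls in the primary single-dose screen; inactive = activation below 50%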;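 also: compound incubated with DTT at 0.8 mM final as the reducing agent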
S1P3 antag-2: human S1P3 receptor antagonism, confirmation; shares compounds with S1P3 antag-1; CHO S1P3 NFAT-BLA reporter, FRET, antagonist mode; inhibition, % at 4.98 µM; hit rate 30% among 240; AID 1429;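 active = inhibition above the hit threshold that was computed for the earlier primary screen, cut at about 30% in these data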
DTT redox conf: generates H2O2 by DTT-dependent redox cycling, confirmed in dose response | EC50, µM | AID 1234 | shares compounds with Redox H2O2 prof | hit rate 40% among 60 | phenol red-HRP absorbance;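 active = EC50 under a set limit for hydrogen peroxide production with the reducing agent DTT present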
Large screens that a line does not name were inactive (follow-up assays come after a bar, where shown).

COc1cccc(/C=N/NC(=O)CCn2cnc3ccccc32)c1	none (no result: Redox H2O2 prof)
CC(C)CN(C(=O)COC(=O)c1ccc([N+](=O)[O-])o1)C1CCS(=O)(=O)C1 (stereo not drawn)	Redox H2O2 prof 122 | DTT redox conf inactive
COc1ccc(-n2c(C)nc3sc4c(c3c2=O)CCC4)cc1	S1P3 antag-1 103.5 | S1P3 antag-2 inactive
O=C(COc1ncnc2ccccc12)Nc1cc([N+](=O)[O-])ccc1F	none (no result: Redox H2O2 prof)
O=C(CCCCCCCC(=O)c1ccccc1)c1ccccc1	none
CCOC(=O)c1c2c(n(C)c1C)C(=O)C(=O)c1ccc(Br)cc1-2	Redox H2O2 prof 322 (no result: hK5 inh, FXIa inh, S1P3 antag-1, thrombin 1536, FXIIa inh 1536) | DTT redox conf 0.04
Cc1cc(C)cc(NC(=O)/C=C/c2ccc([N+](=O)[O-])s2)c1	none
Cn1nc(C(F)(F)F)c2cc(C(=O)NC3CC3)sc21	none (no result: S1P3 antag-1)
COc1ccc(O)c(C(=O)C2c3ccccc3C(=O)N2c2ccc(C)cc2)c1 (stereo not drawn)	none (no result: Redox H2O2 prof)
CC(C)S(=O)(=O)c1csc(NC(=O)Nc2ccc(Cl)cc2)c1	none (no result: Redox H2O2 prof)
Cc1ccccc1N(C(=O)Cc1cccs1)C(C(=O)NCC1CCCO1)c1cccnc1 (stereo not drawn)	none (no result: S1P3 antag-1)
CNC1=C(N(C(C)=O)c2ccc(Br)cc2)C(=O)c2ccccc2C1=O	Redox H2O2 prof 108 | DTT redox conf inactive
CCOC(=O)c1ccc(NC(=O)COc2ccc(S(=O)(=O)NC(C)C)cc2)cc1	none
COc1ccc(/C=C/C(=O)NCC(=O)N2CCC(N(C)CCN3CCOCC3)CC2)cc1OC	none
CC(=O)Nc1cc(OC(C)=O)c2nonc2c1OC(C)=O	S1P3 antag-1 54, Redox H2O2 prof 113 (no result: hK5 inh, FXIa inh, thrombin 1536, FXIIa inh 1536) | DTT redox conf 7.8
O=C1c2cccc3c(N4CCCCC4)ccc(c23)C(=O)N1c1cccc(O)c1	S1P3 antag-1 51.1 | S1P3 antag-2 45.0
O=S(=O)(Nc1c(S(=O)(=O)c2ccccc2)c2nc3ccccc3nc2n1C1CCCCC1)c1ccccc1	Redox H2O2 prof 95 | DTT redox conf 12
CC(=O)N(/N=C1\Sc2ccccc2C1=O)c1cccc(C)c1	Redox H2O2 prof 296 (no result: S1P3 antag-1) | DTT redox conf 26
Cc1cccc(N=C2NC(=O)/C(=C/c3cccnc3)S2)c1	none (no result: Redox H2O2 prof)
COc1ccc(CN2C(=O)c3cccnc3C2O)cc1 (stereo not drawn)	Redox H2O2 prof 68 (no result: S1P3 antag-1) | DTT redox conf inactive
O=S(=O)(Nc1cc2nc3ccccc3nc2n1Cc1ccccc1)c1ccc(Cl)cc1	Redox H2O2 prof 85 | DTT redox conf inactive
COc1ccc(NC(=S)NNC(=O)C2CC2c2ccc(C)cc2)cc1 (stereo not drawn)	S1P3 antag-1 32.7 | S1P3 antag-2 inactive
CCOc1ccc(C(=O)c2cc([N+](=O)[O-])ccc2N2CCOCC2)cc1	S1P3 antag-1 33.4 | S1P3 antag-2 inactive
C=CCn1c(NS(=O)(=O)c2ccccc2)c(S(=O)(=O)c2ccc(C)cc2)c2nc3ccccc3nc21	Redox H2O2 prof 99 | DTT redox conf inactive
Cc1cc(C)c(S(=O)(=O)/N=C2/C=C(Sc3ncn[nH]3)C(=O)c3ccccc32)cc1C	Redox H2O2 prof 143 | DTT redox conf 23
O=C(COC(=O)c1ccc([N+](=O)[O-])s1)NCc1ccccc1	Redox H2O2 prof 113 | DTT redox conf 39
Cc1ccc(C(=O)c2c(C)oc3c2C(=O)C(=O)c2ccccc2-3)cc1	Redox H2O2 prof 458 (no result: S1P3 antag-1) | DTT redox conf inactive
Cc1cc(C(=O)CCl)c(C)n1CCc1ccc(Cl)cc1	none (no result: hK5 inh)
CC[n+]1c(/C=C2\Sc3ccccc3N2C)ccc2cccc(C)c21	none
Cc1oc2c(c1C(=O)c1ccc(Cl)cc1)C(=O)C(=O)c1ccccc1-2	Redox H2O2 prof 344 (no result: S1P3 antag-1) | DTT redox conf 6.4
COc1ccc(NC(=O)c2ccc(S(=O)(=O)N3CCOCC3)cc2)c(OC)c1	none
CCC(C)n1c(NC(=O)c2ccccc2)c(C#N)c2nc3ccccc3nc21 (stereo not drawn)	Redox H2O2 prof 63 (no result: hK5 inh, FXIa inh, S1P3 antag-1, thrombin 1536, FXIIa inh 1536) | DTT redox conf inactive
Cc1cc(C)cc(NC(=O)C2CCCN(S(=O)(=O)c3cnc[nH]3)C2)c1 (stereo not drawn)	none
O=C(c1ccco1)N1CCN(S(=O)(=O)/C=C/c2ccccc2)CC1	S1P3 antag-1 30 | S1P3 antag-2 inactive
O=C(COC(=O)/C=C/c1ccc(S(=O)(=O)N2CCc3ccccc32)cc1)NC1CCS(=O)(=O)C1 (stereo not drawn)	none
CNC(=O)c1ccc(-n2cccn2)nc1	none
CCCc1cc(-c2[nH]ncc2-c2ccc(C(=O)OCC)o2)c(O)cc1O	none
Cc1ccc(C(=O)NCC(=O)N/N=C/c2sccc2C)cc1[N+](=O)[O-]	none
CC1(c2ccccc2)CC(C)(C)N2C(=O)Cc3cccc1c32 (stereo not drawn)	none
COc1cc(CN2CCCC(CO)(Cc3ccccc3C)C2)cc2c1OCO2 (stereo not drawn)	none
Cc1nc2scc(-c3ccc(Cl)cc3)c2c(=O)o1	none (no result: S1P3 antag-1)
CCOc1ccc2c(=O)c(Oc3ccccc3)c(C)oc2c1	Redox H2O2 prof 57 (no result: S1P3 antag-1) | DTT redox conf inactive
